# b-catenin transl = modulators of beta-catenin nuclear translocation, primary screen, imaging, HeLa cells, immunofluorescence, high-content | actives 0.3% (n = 190,000) | nuclear translocation activity, % at 5 µM;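 active = nuclear translocation activity above 50% at 5 µM, with a well cell count of 50 or more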;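 also: per-cell ratio of nuclear to cytoplasmic median beta-catenin stain intensity; plate controls were DMSO negative control for no effect and GSK-3 inhibitor IX positive control for full effect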
#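 Read-out: Nuclear/cytoplasmic beta-catenin signal ratio, % activation | Assay system: Human HeLa cell line | Times: 24 h compound exposure at 37°C, 5% CO2 | Signal: Fluorescence imaging of beta-catenin antibody stain plus DAPI | Dosing: 5 µM primary, 0.02–20 µM confirmation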
# HSV replic up = enhancers of HSV replication in host cells, fold increase, host cell viability | HSV replication augmentation in cells | maximum fold increase | actives 0.005% (n = 220,000); in the data active = maximum fold increase above about 1.5; tested in PC3 cells
# ROMK primary = ROMK potassium channel modulators, primary screen, cell-based, thallium flux, MLSMR library; ATP-sensitive inward rectifier potassium channel 1 (Homo sapiens), P48048; Tet-inducible ROMK, thallium flux fluorescence; actives lie on both sides; B-score at 10 µM; actives 2% (n = 130,000);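 active = signal ratio slope over the read window, or its plate-corrected B-score, at least 3 SD from the plate mean, either direction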;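 also: B-score of the F/F0 ratio slope over 7 to 12 s after thallium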
# Target sequence (P48048 whole entry, looked up): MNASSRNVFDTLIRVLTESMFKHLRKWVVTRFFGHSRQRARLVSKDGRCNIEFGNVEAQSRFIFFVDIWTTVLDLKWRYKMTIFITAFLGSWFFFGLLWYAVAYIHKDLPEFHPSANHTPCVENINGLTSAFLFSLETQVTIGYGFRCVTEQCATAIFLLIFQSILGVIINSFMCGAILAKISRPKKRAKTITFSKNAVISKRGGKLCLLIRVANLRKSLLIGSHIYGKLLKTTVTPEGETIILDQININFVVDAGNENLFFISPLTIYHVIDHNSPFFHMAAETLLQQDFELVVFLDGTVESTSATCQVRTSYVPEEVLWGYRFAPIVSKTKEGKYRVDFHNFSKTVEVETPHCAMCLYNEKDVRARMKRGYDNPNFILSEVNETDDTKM
# Insulin prom inh = inhibitors of insulin promoter-driven GFP, primary screen, imaging, TRM-6 cells, eGFP reporter, cell count | reporter expression induced with tamoxifen | inhibition, % at 2 µM | actives 0.9% (n = 130,000);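 active = inhibition above the mean plus 3 SD, with well images judged a real hit on visual review, cut at about 60% in these data, passing the limit was not always enough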
# MT stabilizer = microtubule stabilizers in HeLa cells, primary screen, imaging, high-content imaging; HeLa tubulin immunostaining HCS, 24 h; share of cells brighter than vehicle mean+2SD; % tubulin-high responders, % at 10 µM; actives 0.83% (n = 200,000); AID 2205, 2009;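 active = plate Z-score above 3 for both tubulin-high and condensed-nucleus cell shares, with cell loss under 80%, at 10 µM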;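 also: anti alpha tubulin signal scored within the nucleus-defined area of each cell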
# Active calls of the source: *; i = inactive; x = no result given. A selection: hits, their analogues and other compounds. The true share with any hit is near 2.4%.
SMILES,b-catenin transl,HSV replic up,ROMK primary,Insulin prom inh,MT stabilizer
CCC(=O)Nc1cccc(C(=O)/C=C/c2cc(Br)ccc2OC)c1,3.0,i,-0.765,94.3*,16.0
O=[N+]([O-])c1ccc2c(c1)nc1n2CCCCC1,1.8,i,-1.32,x,5.4
CCCCc1c(O)cc(C)[nH]c1=O,-1.0,i,x,x,x
CCc1ccc2oc(=O)cc(CN(C)Cc3ccccc3)c2c1,x,i,-3.13*,8.3,2.5
CN(Cc1ccccc1)S(=O)(=O)c1ccc(NC(=S)NC(=O)C2CCCC2)cc1,1.4,i,x,29.0,28.4*
CCOc1ccc(N2CCc3c(C)nc(SC)nc32)cc1,125.3*,i,0.27,x,30.9*
Cc1ccc(C(=O)NNC(=S)NC(=O)c2ccc(Cl)cc2Cl)cc1,0.1,i,5.77*,7.1,1.2
COc1ccc(-c2cn3c(C)c(C(=O)Nc4cc(NC(C)=O)ccc4OC)sc3n2)cc1,2.6,i,-0.464,-12.5,34.2*
Cn1cc(SCC(=O)O)c2ccccc21,x,i,1.71,83.3*,2.6
C=CCn1c(-c2cccs2)nc2nc3ccccc3nc21,-0.8,i,x,41.4,2.6
O=C(Nc1cccn(Cc2c(F)cccc2Cl)c1=O)NC1CCCCC1,-0.7,i,2.43,x,16.9*
COCCNC(=O)C1CC(c2cccc(OC)c2)=NO1 (stereo unspecified),1.2,i,x,-45.5,4.1
O=C(CN1C(=O)c2ccccc2C1=O)N1CCN(C2c3ccccc3-c3ccccc32)CC1,-1.6,i,x,-13.8,2.9
Cn1c(C(=O)c2ccccc2[N+](=O)[O-])nc2ccccc21,-0.7,i,0.892,80.0*,3.0
Cc1nn(-c2ccccc2)c2c1C(O)n1c(nc3ccccc31)S2 (stereo unspecified),-0.9,i,x,x,3.4
COc1cc(OC)cc(C(=O)N[C@H](C(=O)OCC(=O)Nc2ccc(C(C)C)cc2)C(C)C)c1,0.5,i,x,x,3.4
COC(=O)[C@H](CCSC)NC(=O)Nc1ccc(C(C)C)cc1,-4.8,i,-0.385,x,6.5
CCOc1ccc(C(=O)NCC(=O)OCC(=O)N2CCCCC2)cc1,1.2,i,0.946*,-8.1,2.4
COc1cc(C2C3=C(CCCC3=O)Nc3ccc4ncccc4c32)ccc1O (stereo unspecified),0.3,i,0.238,x,33.1*
CC(C)Cc1ccc(C(C)C(=O)Nc2ccccc2O)cc1 (stereo unspecified),-0.3,i,x,x,x
CC(C)(C)c1ccc(N/N=C(\C#N)S(=O)(=O)C(C)(C)C)cc1,0.0,i,-1.56,-27.3,3.6
c1ccc(C2c3[nH]c4ccccc4c3CCN2Cc2cccn2-c2ccccn2)nc1 (stereo unspecified),0.1,i,x,x,x
COc1ccc2nc(C)c3cc(C)oc3c2c1,x,i,-0.837,90.3*,1.1
CCOc1ccc(OCC(=O)Nc2ccc(OC)cc2[N+](=O)[O-])cc1,0.5,i,0.288,x,4.4
O=C(NC(=S)Nc1ccc(S(=O)(=O)Nc2nccs2)cc1)c1cccc(F)c1,-0.1,i,x,74.1*,2.1
SMILES,b-catenin transl,HSV replic up,ROMK primary,Insulin prom inh,MT stabilizer
COC(=O)c1cccc(NS(=O)(=O)c2ccc(OC)c(OC)c2)c1C,-14.6,i,-1.01,17.2,0.9
O=C(COC(=O)c1cc(S(=O)(=O)NCc2ccccc2)ccc1O)c1cc2ccccc2o1,0.2,i,x,x,x
Cn1c(N)c(C(=O)COC(=O)CSc2ccc(Cl)cc2)c(=O)n(C)c1=O,-0.6,i,1.51,0.0,4.3
CCOC(=O)c1[nH]c2ccccc2c1NC(=S)Nc1cc(C)ccc1C,-3.1,x,0.0342,75.6*,3.2
S=c1nc(-c2ccccc2)[nH]c2ccccc12,-2.9,i,7.33*,x,7.5
CCOC(=O)c1oc2ccccc2c1NC(=O)c1cccc(OC)c1OC,-1.2,i,x,-120.0,33.7*
CCOc1cc(C#N)c(NC(=O)c2cccnc2)cc1OCC,x,i,x,x,38.9*
Cc1cccc(C)c1OCC(=O)N/N=C/c1ccc2c(c1)OCO2,82.1*,i,x,-10.0,32.1*
CCS(=O)CCSc1nc2ccccc2s1 (stereo unspecified),-0.1,i,x,-2.7,3.8
Cc1ccc(S(=O)(=O)NNC(=O)c2ccoc2C)cc1,0.2,i,x,x,x
O=C(CCN1CCN(c2ccccc2F)CC1)c1ccc(Br)cc1,-1.4,i,x,x,6.5
Cc1cc(C(=O)N/N=C/c2c(C)nn(-c3ccccc3)c2C)c(C)o1,0.4,i,x,x,x
COc1ccc(Cl)cc1NC(=O)COC(=O)c1cc(NS(=O)(=O)c2cccs2)ccc1O,-0.3,i,1.07,x,4.3
CCOC(=O)Cc1nc(-c2ccc(Cl)cc2)n[nH]1,-1.9,i,0.119,x,0.6
COc1ccccc1NC(=O)/C=C\C(=O)O,1.6,i,0.426,100.0*,1.8
O=C(N/N=C/c1cccs1)C1COc2ccccc2O1 (stereo unspecified),10.9,x,x,-53.3,39.8*
Cc1ccc(N2C(=O)c3cccc4c(N)ccc(c34)C2=O)c2cccnc12,66.8*,x,x,x,x
Cc1ccc(C2CC(C(F)F)n3ncc(C(=O)Nc4cnn(Cc5ccccc5C)c4)c3N2)cc1 (stereo unspecified),5.1,i,0.281,x,27.6*
CCOc1ccc(N(C(=O)Cn2nnc3ccccc32)C(C(=O)NC(C)(C)CC)c2cccn2C)cc1 (stereo unspecified),-1.8,i,x,-462.5,3.9
CCN(C(=O)c1cn(C)c(=O)c2cc(OC)c(OC)cc12)c1cc(C)ccc1C,1.0,i,x,x,3.4
CN(C)/C=C/C(=O)c1cc(N2CCOCC2)ccc1[N+](=O)[O-],2.0,i,0.0916,x,5.3
CCNc1nc(NC(C)C)nc(Oc2ccc(=O)n(C)n2)n1,0.2,i,0.68,x,1.8
CCOc1ccccc1N(CC(=O)Nc1ccc(S(=O)(=O)N2CCOCC2)cc1)S(=O)(=O)c1ccccc1,-4.3,i,x,13.2,5.6
Cc1ccc(S(=O)(=O)N2CCC(=O)N(CCOCc3ccc(F)cc3)CC2)cc1,x,i,-0.873,-40.9,5.1
O=C(N/N=C/c1ccco1)C(O)c1ccccc1 (stereo unspecified),0.6,i,-0.246,x,x
SMILES,b-catenin transl,HSV replic up,ROMK primary,Insulin prom inh,MT stabilizer
O=c1[nH]c(-c2ccccn2)cc2ccccc12,x,i,1.31,66.7*,6.0
Cc1cc2nnc(SCC(=O)NCc3cccs3)n2c2ccccc12,44.8,i,3.09,14.3,42.5*
CC1(C)COC(c2coc3ccccc3c2=O)OC1,-1.4,i,x,100.0*,4.2
CN(Cc1nc2ccccc2n1C)S(=O)(=O)c1ccc(F)cc1,1.8,i,x,93.3*,2.8
O=C(OCn1ncc(Br)c(Br)c1=O)c1ccccc1Cl,-1.6,i,-2.1,x,1.0
CCOC(=O)N1CCN(C(=O)c2ccc3c(=O)n(CCc4ccccc4)c(=S)[nH]c3c2)CC1,x,i,-0.23,18.2,1.8

# Compound activity deposited in PubChem BioAssay by several laboratories.
